Reference: ChEMBL document CHEMBL1154674, “Synthesis and evaluation of three 18F-labeled aminophenylbenzothiazoles as amyloid imaging agents” (J Med Chem, 2009)
Blank lines part the entries; values can stand above or below the molecule they belong to.

Tests used:
Assay type in all cases: ADME, organism-based
[1] = Biodistribution in NMRI mouse cerebrum assessed per gram of tissue at 3.7 MBq/mL, iv after 60 mins by gamma counting; settings: in vivo, 1 h
Procedure, shortened: (§1)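 Male NMRI mice (30-40 g) under isoflurane (1.5-2.5% in oxygen) got 0.1 mL of HPLC-purified tracer diluted with 0.9% NaCl to 3.7 MBq/mL (ethanol ≤10%) via tail vein. Mice were decapitated at 2 or 60 min p.i., and organs, blood and urine were weighed and γ-counted. Values are background-corrected %ID or %ID/g, with blood mass taken as 7% of body mass.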

[2] = tested on: Kidney; test: Biodistribution in NMRI mouse kidney assessed per gram of tissue at 3.7 MBq/mL, iv after 2 mins by gamma counting; settings: in vivo; procedure, shortened: as §1
[3] = tested on: Cerebellum; test: Biodistribution in NMRI mouse cerebellum assessed per gram of tissue at 3.7 MBq/mL, iv after 60 mins by gamma counting; settings: in vivo, 1 h; procedure, shortened: as §1
[4] = tested on: Lung; test: Biodistribution in NMRI mouse lung assessed per gram of tissue at 3.7 MBq/mL, iv after 2 mins by gamma counting; settings: in vivo; procedure, shortened: as §1
[5] = tested on: Liver; test: Drug level in NMRI mouse liver assessed as standard uptake value at 3.7 MBq/mL, iv after 60 mins by gamma counting; settings: in vivo, 1 h
Procedure, shortened: (§2)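 Male NMRI mice (30-40 g) were anaesthetised with isoflurane. Each received 0.1 mL of HPLC-purified tracer, diluted in 0.9% NaCl to 3.7 MBq/mL (ethanol ≤10%), via a tail vein. Mice were decapitated at 2 or 60 min. Organs were dissected, weighed and γ-counted with background correction. SUV = (organ cpm/organ weight)/(total recovered counts/body weight). Blood mass was taken as 7% of body mass.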

[6] = Biodistribution in NMRI mouse spleen/pancreas at 3.7 MBq/mL, iv after 60 mins by gamma counting; settings: in vivo, 1 h; procedure, shortened: as §1
[7] = tested on: Blood; test: Drug level in NMRI mouse blood assessed as standard uptake value at 3.7 MBq/mL, iv after 60 mins by gamma counting; settings: in vivo, 1 h; procedure, shortened: as §2
[8] = tested on: Lung; test: Drug level in NMRI mouse lung assessed as standard uptake value at 3.7 MBq/mL, iv after 2 mins by gamma counting; settings: in vivo; procedure, shortened: as §2
[9] = tested on: Cerebellum; test: Biodistribution in NMRI mouse cerebellum assessed per gram of tissue at 3.7 MBq/mL, iv after 2 mins by gamma counting; settings: in vivo; procedure, shortened: as §1
[10] = tested on: Cerebellum; test: Biodistribution in NMRI mouse cerebellum at 3.7 MBq/mL, iv after 60 mins by gamma counting; settings: in vivo, 1 h; procedure, shortened: as §1
[11] = Biodistribution in NMRI mouse urine at 3.7 MBq/mL, iv after 2 mins by gamma counting; settings: in vivo; procedure, shortened: as §1
[12] = tested on: Blood; test: Biodistribution in NMRI mouse blood at 3.7 MBq/mL, iv after 2 mins by gamma counting; settings: in vivo; procedure, shortened: as §1
[13] = tested on: Kidney; test: Biodistribution in NMRI mouse kidney at 3.7 MBq/mL, iv after 60 mins by gamma counting; settings: in vivo, 1 h; procedure, shortened: as §1
[14] = Drug level in NMRI mouse cerebrum assessed as standard uptake value at 3.7 MBq/mL, iv after 2 mins by gamma counting; settings: in vivo; procedure, shortened: as §2
[15] = tested on: Kidney; test: Drug level in NMRI mouse kidney assessed as standard uptake value at 3.7 MBq/mL, iv after 2 mins by gamma counting; settings: in vivo; procedure, shortened: as §2
[16] = Biodistribution in NMRI mouse cerebrum at 3.7 MBq/mL, iv after 2 mins by gamma counting; settings: in vivo; procedure, shortened: as §1
[17] = tested on: Blood; test: Drug level in NMRI mouse blood assessed as standard uptake value at 3.7 MBq/mL, iv after 2 mins by gamma counting; settings: in vivo; procedure, shortened: as §2
[18] = Biodistribution in NMRI mouse cerebrum assessed per gram of tissue at 3.7 MBq/mL, iv after 2 mins by gamma counting; settings: in vivo; procedure, shortened: as §1
[19] = tested on: Blood; test: Biodistribution in NMRI mouse blood assessed per gram of tissue at 3.7 MBq/mL, iv after 2 mins by gamma counting; settings: in vivo; procedure, shortened: as §1
[20] = tested on: Liver; test: Biodistribution in NMRI mouse liver at 3.7 MBq/mL, iv after 60 mins by gamma counting; settings: in vivo, 1 h; procedure, shortened: as §1
[21] = tested on: Lung; test: Biodistribution in NMRI mouse lung assessed per gram of tissue at 3.7 MBq/mL, iv after 60 mins by gamma counting; settings: in vivo, 1 h; procedure, shortened: as §1
[22] = Biodistribution in NMRI mouse spleen/pancreas assessed per gram of tissue at 3.7 MBq/mL, iv after 60 mins by gamma counting; settings: in vivo, 1 h; procedure, shortened: as §1
[23] = tested on: Stomach; test: Biodistribution in NMRI mouse stomach at 3.7 MBq/mL, iv after 60 mins by gamma counting; settings: in vivo, 1 h; procedure, shortened: as §1
[24] = tested on: Liver; test: Biodistribution in NMRI mouse liver at 3.7 MBq/mL, iv after 2 mins by gamma counting; settings: in vivo; procedure, shortened: as §1
[25] = tested on: Intestine; test: Biodistribution in NMRI mouse intestine at 3.7 MBq/mL, iv after 2 mins by gamma counting; settings: in vivo; procedure, shortened: as §1
[26] = tested on: Heart; test: Biodistribution in NMRI mouse heart at 3.7 MBq/mL, iv after 60 mins by gamma counting; settings: in vivo, 1 h; procedure, shortened: as §1
[27] = tested on: Cerebellum; test: Drug level in NMRI mouse cerebellum assessed as standard uptake value at 3.7 MBq/mL, iv after 2 mins by gamma counting; settings: in vivo; procedure, shortened: as §2
[28] = tested on: Lung; test: Biodistribution in NMRI mouse lung at 3.7 MBq/mL, iv after 60 mins by gamma counting; settings: in vivo, 1 h; procedure, shortened: as §1
[29] = tested on: Cerebellum; test: Biodistribution in NMRI mouse cerebellum at 3.7 MBq/mL, iv after 2 mins by gamma counting; settings: in vivo; procedure, shortened: as §1
[30] = tested on: Liver; test: Biodistribution in NMRI mouse liver assessed per gram of tissue at 3.7 MBq/mL, iv after 60 mins by gamma counting; settings: in vivo, 1 h; procedure, shortened: as §1
[31] = Biodistribution in NMRI mouse spleen/pancreas assessed per gram of tissue at 3.7 MBq/mL, iv after 2 mins by gamma counting; settings: in vivo; procedure, shortened: as §1
[32] = Drug level in NMRI mouse spleen/pancreas assessed as standard uptake value at 3.7 MBq/mL, iv after 2 mins by gamma counting; settings: in vivo; procedure, shortened: as §2
[33] = tested on: Liver; test: Drug level in NMRI mouse liver assessed as standard uptake value at 3.7 MBq/mL, iv after 2 mins by gamma counting; settings: in vivo; procedure, shortened: as §2
[34] = tested on: Lung; test: Drug level in NMRI mouse lung assessed as standard uptake value at 3.7 MBq/mL, iv after 60 mins by gamma counting; settings: in vivo, 1 h; procedure, shortened: as §2
[35] = tested on: Heart; test: Biodistribution in NMRI mouse heart assessed per gram of tissue at 3.7 MBq/mL, iv after 2 mins by gamma counting; settings: in vivo; procedure, shortened: as §1
[36] = Drug level in NMRI mouse cerebrum assessed as standard uptake value at 3.7 MBq/mL, iv after 60 mins by gamma counting; settings: in vivo, 1 h; procedure, shortened: as §2
[37] = Drug level in NMRI mouse spleen/pancreas assessed as standard uptake value at 3.7 MBq/mL, iv after 60 mins by gamma counting; settings: in vivo, 1 h; procedure, shortened: as §2
[38] = tested on: Heart; test: Biodistribution in NMRI mouse heart assessed per gram of tissue at 3.7 MBq/mL, iv after 60 mins by gamma counting; settings: in vivo, 1 h; procedure, shortened: as §1
[39] = Biodistribution in NMRI mouse spleen/pancreas at 3.7 MBq/mL, iv after 2 mins by gamma counting; settings: in vivo; procedure, shortened: as §1
[40] = tested on: Kidney; test: Drug level in NMRI mouse kidney assessed as standard uptake value at 3.7 MBq/mL, iv after 60 mins by gamma counting; settings: in vivo, 1 h; procedure, shortened: as §2
[41] = tested on: Lung; test: Biodistribution in NMRI mouse lung at 3.7 MBq/mL, iv after 2 mins by gamma counting; settings: in vivo; procedure, shortened: as §1
[42] = tested on: Blood; test: Biodistribution in NMRI mouse blood at 3.7 MBq/mL, iv after 60 mins by gamma counting; settings: in vivo, 1 h; procedure, shortened: as §1
[43] = tested on: Liver; test: Biodistribution in NMRI mouse liver assessed per gram of tissue at 3.7 MBq/mL, iv after 2 mins by gamma counting; settings: in vivo

Drug uptake [1]: 1.39%
Drug uptake [2]: 12.6%
Drug uptake [3]: 1.26%
Drug uptake [4]: 7.3%
SUV [5]: 2.8
Drug uptake [6]: 0.3%
SUV [7]: 0.3
SUV [8]: 2.5
Drug uptake [9]: 11.76%
Drug uptake [10]: 0.12%
Drug uptake [11]: 0.2%
Drug uptake [12]: 1.5%
Drug uptake [13]: 3.2%
SUV [14]: 4.1
SUV [15]: 4.3
Drug uptake [16]: 3.42%
SUV [17]: 0.2
Drug uptake [18]: 12.13%
Drug uptake [19]: 0.7%
Drug uptake [20]: 17.5%
Drug uptake [21]: 1.4%
Drug uptake [22]: 0.9%
Drug uptake [23]: 1.6%
Drug uptake [24]: 42.4%
Drug uptake [25]: 11%
Drug uptake [26]: 0.2%
SUV [27]: 3.97
Drug uptake [28]: 0.3%
Drug uptake [29]: 1.19%
Drug uptake [30]: 8.3%
Drug uptake [31]: 5.9%
SUV [32]: 2
SUV [33]: 7
SUV [34]: 0.5
Drug uptake [35]: 5.8%
SUV [36]: 0.48
SUV [37]: 0.3
Drug uptake [38]: 1%
Drug uptake [39]: 1.4%
SUV [40]: 1.6
Drug uptake [41]: 1.8%
Drug uptake [42]: 2.2%
SMILES: CNc1ccc2nc(-c3ccc([18F])cc3)sc2c1

Drug uptake [1]: 0.6%
Drug uptake [2]: 19.9%
Drug uptake [3]: 0.31%
Drug uptake [4]: 3.6%
Drug uptake [6]: 0.1%
SUV [7]: 0.4
SUV [8]: 1.3
Drug uptake [9]: 1.6%
Drug uptake [10]: 0.03%
Drug uptake [11]: 0.2%
Drug uptake [12]: 7.9%
Drug uptake [13]: 4.8%
SUV [14]: 1.33
SUV [15]: 7.4
Drug uptake [16]: 1.08%
SUV [17]: 1.13
Drug uptake [18]: 3.6%
Drug uptake [19]: 3.1%
Drug uptake [20]: 9.8%
Drug uptake [21]: 1.3%
Drug uptake [22]: 0.7%
Drug uptake [23]: 0.3%
Drug uptake [24]: 15.6%
Drug uptake [25]: 12%
Drug uptake [26]: 0.3%
SUV [27]: 0.59
Drug uptake [28]: 0.3%
Drug uptake [29]: 0.17%
Drug uptake [30]: 5%
Drug uptake [31]: 4.7%
SUV [33]: 2.9
SUV [34]: 0.4
Drug uptake [35]: 4.2%
SUV [36]: 0.22
SUV [37]: 0.2
Drug uptake [38]: 2.1%
Drug uptake [39]: 0.6%
SUV [40]: 3.3
Drug uptake [41]: 0.9%
Drug uptake [43]: 7.9%
Drug uptake [42]: 2.7%
SMILES: [11CH3]Nc1ccc(-c2nc3ccc(O)cc3s2)cc1 [PITTSBURGH COMPOUND B]
